Assay results as given in ChEMBL document CHEMBL1145815, “SYNOPSIS: SYNthesize and OPtimize System in Silico” (J Med Chem, 2003).

Tests used:
[1] = tested on: MT4; test: Logarithm of cytotoxic concentration that causes half of the cells to die in mock-infected MT-4 cell cultures; type: functional, Homo sapiens
How it was run: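 Mock-infected MT-4 cell cultures exposed to compound; viability read spectrophotometrically as mitochondrial dehydrogenase reduction of yellow MTT to blue formazan in metabolically active cells. CC50 taken as the concentration killing half the cells, run alongside HIV-infected cultures.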

[2] = Logarithm of inhibitory concentration against HIV-induced cytopathogenicity in MT-4 cell cultures; type: functional, cell-based; conditions: Human immunodeficiency virus 1, MT4
How it was run: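 Protection of MT-4 cell cultures against HIV-induced cytopathogenicity. Reduction of yellow MTT to blue formazan by mitochondrial dehydrogenases of metabolically active cells is read spectrophotometrically in HIV- and mock-infected cultures. IC50 is the concentration giving 50% protection against HIV-induced cytopathogenicity. CC50 is the concentration killing half the cells in mock-infected cultures.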

Row | SMILES | pCC50 [1] | IC50 [2]
1 | CC(NCCc1cccs1)c1cc(C#N)ccc1O (centres undefined) | <4 | > 100 µM
2 | O=C1NCCCC1C(=O)NNC(=S)Nc1cc(Cl)cc(Cl)c1 (centres undefined) | 4.3 | > 50.1 µM
3 | COC(C/N=C(\S)Nc1c(Br)cc(Cl)cc1Br)OC | <4 | 25.1 µM
4 | CSc1cccnc1C(=O)NCc1ccc(N)cc1 | <4 | 39.8 µM
5 | N#Cc1ccc(O)c(NC(=O)Nc2cccc(F)c2)c1 | <4 | > 100 µM
6 | COc1cccc(CC/N=C(\S)Nc2ccc(C#N)cc2)c1 | 4.3 | 1.58 µM
7 | NC(=O)N/N=C\c1cc(Cl)ccc1Nc1cccc(Cl)c1 | <4 | 2.51 µM
8 | CC(Nc1ncccc1C(N)=O)c1cccc(Cl)c1 (centres undefined) | <4 | 12.6 µM
9 | CCCc1cc(O)nc(SCC(C)(C)c2ccccc2)n1 | <4.3 | 15.8 µM
10 | S=C(NCc1ccc(Cl)c(Cl)c1)Nc1cccnc1 | 4.4 | > 39.8 µM
11 | CC(C)n1c(O)nnc1Sc1cccc(C(F)(F)F)c1 | <4 | 79.4 µM
12 | CC(C)(C)c1nc(COc2ccc(C(N)=O)c(O)c2)no1 | <4 | > 100 µM
13 | O=C(N/N=C(\S)Nc1cc(Cl)cc(Cl)c1)c1ccccc1F | 5.1 | > 7.94 µM
14 | O=C(Cc1ccc(I)cc1)Nc1ncccc1O | <4 | > 100 µM
15 | NC(=O)N/N=C\c1ccccc1NCc1ccccn1 | <4 | 6.31 µM
16 | Oc1cc(O)cc(CNc2cc(Cl)c(Cl)c(Cl)c2)c1 | 4.3 | > 50.1 µM
17 | O=C(Nc1cccnc1)Nc1nc(Cl)ccc1Cl | <4 | 31.6 µM
